Assay results published in ChEMBL document CHEMBL1137702, “Identification of hydrolytically stable and selective P2Y(1) receptor agonists” (Eur J Med Chem, 2009).
One block for each compound: values may come before it. Activity calls are given as the source filed them. No cut-off for these calls is given here.

What was measured:
[1] = target: T1, Ectonucleoside triphosphate diphosphohydrolase 1 (Homo sapiens) (UniProt P49961); assay: Activity of human NTPDase 1 expressed in human 293T cells assessed as drug hydrolysis at 100 uM after 20 mins relative to ATP; assay type: cell-based; set-up: scale not given: the % may be the effect or the level left
T1 sequence (whole entry): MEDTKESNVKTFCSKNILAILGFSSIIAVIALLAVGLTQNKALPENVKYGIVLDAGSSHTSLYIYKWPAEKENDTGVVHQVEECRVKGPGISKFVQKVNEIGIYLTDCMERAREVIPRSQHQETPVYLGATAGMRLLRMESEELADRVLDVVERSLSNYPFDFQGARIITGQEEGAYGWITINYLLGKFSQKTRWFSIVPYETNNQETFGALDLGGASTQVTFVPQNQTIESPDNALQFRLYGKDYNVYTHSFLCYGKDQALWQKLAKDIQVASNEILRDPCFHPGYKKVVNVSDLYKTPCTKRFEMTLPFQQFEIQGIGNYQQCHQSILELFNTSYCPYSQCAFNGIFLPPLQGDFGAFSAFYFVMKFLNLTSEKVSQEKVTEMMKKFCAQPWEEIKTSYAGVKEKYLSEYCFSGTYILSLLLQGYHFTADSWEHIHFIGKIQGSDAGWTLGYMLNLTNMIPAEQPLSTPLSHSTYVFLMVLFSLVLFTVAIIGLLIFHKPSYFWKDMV
Procedure, shortened: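 Human NTPDase1, 2, 3 or 8 in crude extracts of transfected 293T cells, pre-incubated 3 min at 37 °C in Tris-Ringer buffer pH 7.4. […] Untransfected-cell extract activity subtracted.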

[2] = target: P2Y purinoceptor 6 (Rattus norvegicus) (UniProt Q63371); assay: Agonist activity at rat P2Y6 receptor expressed in human 1321N1 cells assessed as increase in intracellular calcium concentration at 100 uM by dual-excitation spectrofluorimetric analysis; assay type: functional, cell-based
Sequence of P2Y purinoceptor 6 (Rattus norvegicus) (Q63371 whole entry): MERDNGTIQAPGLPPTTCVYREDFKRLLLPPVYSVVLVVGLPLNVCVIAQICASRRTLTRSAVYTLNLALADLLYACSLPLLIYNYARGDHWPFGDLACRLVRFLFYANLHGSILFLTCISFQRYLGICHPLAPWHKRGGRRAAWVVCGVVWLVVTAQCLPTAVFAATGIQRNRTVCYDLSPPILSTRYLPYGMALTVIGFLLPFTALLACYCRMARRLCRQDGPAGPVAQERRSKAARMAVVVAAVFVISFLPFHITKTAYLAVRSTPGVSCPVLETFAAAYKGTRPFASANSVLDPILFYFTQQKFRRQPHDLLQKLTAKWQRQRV

[3] = target: P2Y purinoceptor 1 (Meleagris gallopavo) (UniProt P49652); assay: Antagonist activity at turkey P2Y1 receptor expressed in human 1321N1 cells assessed as inhibition of 2-MeS-ADP-induced increase in intracellular calcium concentration by dual-excitation spectrofluorimetric analysis; assay type: functional, cell-based
Sequence of P2Y purinoceptor 1 (Meleagris gallopavo) (P49652 whole entry): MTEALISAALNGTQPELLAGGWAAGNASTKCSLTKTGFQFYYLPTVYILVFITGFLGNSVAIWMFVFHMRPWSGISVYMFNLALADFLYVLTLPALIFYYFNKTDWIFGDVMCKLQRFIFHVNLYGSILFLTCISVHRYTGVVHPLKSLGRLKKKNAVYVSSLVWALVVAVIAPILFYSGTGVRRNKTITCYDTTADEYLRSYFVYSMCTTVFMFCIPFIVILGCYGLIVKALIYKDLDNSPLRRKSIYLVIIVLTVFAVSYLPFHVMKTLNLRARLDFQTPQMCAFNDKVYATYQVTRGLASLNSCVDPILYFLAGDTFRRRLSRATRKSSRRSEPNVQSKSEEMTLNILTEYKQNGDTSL
Procedure, shortened: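 Fura-2-loaded suspensions of stably transfected 1321N1 cells were assayed at 37 °C in HEPES-buffered saline pH 7.4 with 1 mM Ca2+ and Mg2+. […] [Ca2+]i was read by dual-excitation spectrofluorometry.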

[4] = target: T2, Ectonucleoside triphosphate diphosphohydrolase 2 (Homo sapiens) (UniProt Q9Y5L3); assay: Inhibition of human NTPDase 2 expressed in human 293T cells; assay type: cell-based
T2 sequence (whole entry): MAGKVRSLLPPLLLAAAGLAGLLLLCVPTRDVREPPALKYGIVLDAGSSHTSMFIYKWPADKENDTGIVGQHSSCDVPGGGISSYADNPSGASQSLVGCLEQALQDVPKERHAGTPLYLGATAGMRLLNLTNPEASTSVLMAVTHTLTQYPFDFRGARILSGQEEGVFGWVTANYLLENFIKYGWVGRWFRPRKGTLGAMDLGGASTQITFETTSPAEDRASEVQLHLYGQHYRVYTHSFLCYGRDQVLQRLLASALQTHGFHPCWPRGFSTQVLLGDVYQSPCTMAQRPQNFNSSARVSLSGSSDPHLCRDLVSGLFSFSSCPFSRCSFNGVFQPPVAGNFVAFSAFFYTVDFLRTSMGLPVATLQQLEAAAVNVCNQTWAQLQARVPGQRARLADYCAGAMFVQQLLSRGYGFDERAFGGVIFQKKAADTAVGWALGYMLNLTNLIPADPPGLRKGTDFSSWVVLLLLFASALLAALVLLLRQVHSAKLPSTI

[5] = target: T3, Ectonucleotide pyrophosphatase/phosphodiesterase family member 3 (Homo sapiens) (UniProt O14638); assay: Inhibition of human NPP3 expressed in human 293T cells; assay type: cell-based
T3 sequence (whole entry): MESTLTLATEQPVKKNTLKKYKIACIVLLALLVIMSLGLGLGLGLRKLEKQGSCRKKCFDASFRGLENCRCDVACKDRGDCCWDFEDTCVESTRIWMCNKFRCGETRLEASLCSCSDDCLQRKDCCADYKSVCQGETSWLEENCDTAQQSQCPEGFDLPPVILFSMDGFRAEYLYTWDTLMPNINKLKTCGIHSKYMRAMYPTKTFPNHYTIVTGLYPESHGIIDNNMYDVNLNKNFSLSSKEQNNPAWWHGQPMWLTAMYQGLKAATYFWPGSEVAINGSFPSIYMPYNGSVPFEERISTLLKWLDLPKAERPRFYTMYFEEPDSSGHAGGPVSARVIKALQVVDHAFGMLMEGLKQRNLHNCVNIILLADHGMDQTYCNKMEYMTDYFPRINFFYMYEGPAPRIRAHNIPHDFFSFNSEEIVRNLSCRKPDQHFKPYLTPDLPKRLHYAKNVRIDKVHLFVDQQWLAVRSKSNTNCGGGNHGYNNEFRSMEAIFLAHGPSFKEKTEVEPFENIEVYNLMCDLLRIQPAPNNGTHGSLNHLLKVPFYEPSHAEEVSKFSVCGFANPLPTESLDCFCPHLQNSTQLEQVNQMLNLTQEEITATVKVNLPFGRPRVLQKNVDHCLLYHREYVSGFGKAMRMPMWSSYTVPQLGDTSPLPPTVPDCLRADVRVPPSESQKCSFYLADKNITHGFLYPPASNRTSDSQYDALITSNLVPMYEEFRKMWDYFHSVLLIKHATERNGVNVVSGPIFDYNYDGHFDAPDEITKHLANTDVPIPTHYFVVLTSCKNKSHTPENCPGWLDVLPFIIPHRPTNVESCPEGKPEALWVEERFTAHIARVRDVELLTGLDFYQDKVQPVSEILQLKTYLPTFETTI

Compound: CSc1nc(N)c2ncn([C@@H]3O[C@H](COP(=O)(O)OP(=O)(O)CP(=O)(O)O)[C@@H](O)[C@H]3O)c2n1
Activity [1]: 8%
Activity [2]: Active
Activity [3]: inactive
Activity [4]: inactive
Activity [5]: inactive

Compound: BP(=O)(OC[C@H]1O[C@@H](n2cnc3c(N)ncnc32)[C@H](O)[C@@H]1O)OP(=O)(O)CP(=O)(O)O (some centres not stated)
Activity [1]: 1%
Activity [4]: inactive
Activity [5]: inactive

Compound: BP(=O)(OC[C@H]1O[C@@H](n2cnc3c(N)ncnc32)[C@H](O)[C@@H]1O)OP(=O)(O)CP(=O)(O)O (single isomer, unassigned; diastereomer B)
Activity [1]: 0%
Activity [2]: Active
Activity [3]: inactive
Activity [4]: inactive
Activity [5]: inactive

The next lines start with the values.

Activity [1]: < 1%
Activity [3]: inactive
Activity [4]: inactive
Activity [5]: inactive
Compound: BP(=O)(OC[C@H]1O[C@@H](n2cnc3c(N)nc(SC)nc32)[C@H](O)[C@@H]1O)OP(=O)(O)CP(=O)(O)O (single isomer, unassigned; diastereomer A)

Activity [1]: < 1%
Activity [2]: Active
Activity [3]: inactive
Activity [4]: inactive
Activity [5]: inactive
Compound: BP(=O)(OC[C@H]1O[C@@H](n2cnc3c(N)nc(SC)nc32)[C@H](O)[C@@H]1O)OP(=O)(O)CP(=O)(O)O (single isomer, unassigned; diastereomer B)
